Experimental data pooled from the literature.
Compare with care: the assays were run in different laboratories.
Target: Tyrosine-protein kinase Yes (YES1, Homo sapiens, UniProt P07947)

Structure (SMILES) | test | conditions | remaining binding
N[C@@H]1CCN(c2nccc(-c3cnn4ncccc34)n2)C1 | binding | 1 µM | 100%
C[C@@H](c1ccc(-n2cnc3c(N)ncnc32)cc1)N1CCc2nn(C)c(Cc3ccccc3)c2C1=O | binding, competition with immobilised ligand | 0.1 µM | 74%
CN(C)c1ncc(F)c(-c2cnn3ncccc23)n1 | binding | 1 µM | 78%
CCN1CCN(Cc2ccc(C(=O)Nc3ccc(C)c(Oc4ccc5c(c4)CC(=O)N5)c3)cc2C(F)(F)F)CC1 | binding, competition with immobilised ligand | 1 µM | 98%
Cc1nc(C2CCN(C(=O)c3ccc(OC(F)(F)F)cc3N)CC2)c2ncc(N3CCN(C)CC3)cc2n1 | cell-free assay, competition with immobilised ligand | 1 µM | 100%
Cc1cnn2ncc(-c3ccnc(N(C)C)n3)c2c1 | binding | 1 µM | 100%
COc1cnc(Nc2cccc(S(N)(=O)=O)c2)nc1N1CCN(c2ccccc2)CC1 | binding, competition with immobilised ligand | 1 µM | 89%
CC(=O)N1CCC(c2ccc(C(=O)NC(=N)N)cc2C(F)(F)F)CC1 | cell-free assay, competition with immobilised ligand | 1 µM | 98%
Cc1ccc(-n2nc(C(C)(C)C)cc2NC(=O)Nc2ccc(-n3c(N)c(C(N)=O)c4nc5ccccc5nc43)cc2)cc1 | cell-free assay, competition with immobilised ligand | 1 µM | 9.6%
CSc1cccnc1N1CCN(Cc2nc3ccccc3[nH]2)CC1 | cell-free assay, competition with immobilised ligand | 1 µM | 100%
C[C@H]1CCN(c2nccc(-c3cnn4ncccc34)n2)C1 | binding | 1 µM | 94%
O=C(NCC1CCOCC1)c1n[nH]cc1NC(=O)c1c(F)cccc1F | binding, competition with immobilised ligand | 1 µM | 99%
O=C(N[C@H]1CCCCC/C=C\C2C[C@@]2(C(=O)O)NC(=O)[C@@H]2C[C@@H](Oc3ccncc3)CN2C1=O)OC1CCCC1 (stereo partly shown) | binding, competition with immobilised ligand | 1 µM | 100%
CN(CCCC(F)(F)F)c1nccc(-c2cnn3ncccc23)n1 | binding | 1 µM | 94%
O=C(NCc1ncc(C(F)(F)F)cc1Cl)c1ccc2c(c1)C1(CCS(=O)(=O)CC1)[C@H](C1CC1)N2S(=O)(=O)c1ccc(F)cc1 | cell-free assay, competition with immobilised ligand | 1 µM | 90%
COc1ncc2cc3ccccc3nc2c1C#N | cell-free assay, competition with immobilised ligand | 5 µM | 100%
CN1CCN(c2ccc(Nc3nccc(-c4cccc([N+](=O)[O-])c4)n3)cc2C(F)(F)F)CC1 | binding | 10 µM | 32%
CN(c1ccnc(CNc2nc(Nc3ccc4c(c3)CC(=O)N4)ncc2C(F)(F)F)n1)S(C)(=O)=O | cell-free assay, competition with immobilised ligand | 1 µM | 77%
CC1CCCN1c1nccc(-c2cnn3ncccc23)n1 (stereo not shown) | binding | 1 µM | 89%
Cc1cnc(Nc2ccc(C(=O)N3CCC(N4CCCC4)CC3)cc2)nc1-c1cc2ccccc2s1 | binding, competition with immobilised ligand | 1 µM | 43%
CN([C@@H]1CCc2c(CC(=O)O)c3cc(S(C)(=O)=O)ccc3n2C1)S(=O)(=O)c1ccc(F)cc1 | cell-free assay, competition with immobilised ligand | 1 µM | 88%
O=C(c1ccc(Nc2nccc(-c3cc4ccccc4s3)n2)cc1)N1CCC(N2CCCC2)CC1 | binding, competition with immobilised ligand | 1 µM | 93%
CN(C)c1ncnc(-c2ccc3nc(Nc4cc(CN5CCN(C(=O)CC(F)(F)F)CC5)ccn4)[nH]c3c2)c1Cl | cell-free assay, competition with immobilised ligand | 1 µM | 76%
CNC(=O)[C@@H]1CC[C@@H](n2c(-c3ccc4cnccc4c3)nc3ccc(C(=O)NCc4cccc(C(N)=O)c4)cc32)C1 | binding, competition with immobilised ligand | 1 µM | 100%
O=C(c1ccc(Nc2ncc(Cl)c(-c3cc4ccccc4s3)n2)cc1)N1CCC(N2CCCC2)CC1 | binding, competition with immobilised ligand | 1 µM | 71%
